# Reference: ChEMBL document CHEMBL3997766, “Synthesis and pre-clinical studies of new amino-acid ester thiazolide prodrugs” (Eur J Med Chem, 2017)
# Experiments:
# Rattus norvegicus [1] = experiment: Elimination half life in Sprague-Dawley rat assessed as Tizoxanide level in plasma at 6.3 mg/kg, iv administered as single dose; type: ADME, organism-based; settings: in vivo
# Plasma [2] = experiment: Drug metabolism in Sprague-Dawley rat assessed as Tizoxanide in plasma at 28 mg/kg, po measured at 0.083 hrs post dose; type: ADME, organism-based; settings: in vivo
# Rattus norvegicus [3] = experiment: Tmax in Sprague-Dawley rat assessed as Tizoxanide level in plasma at 28 mg/kg, po; type: ADME, organism-based; settings: in vivo
# Outline: (§1)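 Rats in groups of three got a single oral dose (30 mg/kg) or a single intravenous injection (6 mg/kg). Serial blood samples were taken at 5, 10, 15 and 30 min and at 1, 2, 4, 8, 23 and 24 h post-dose for plasma drug and glucuronide levels. Bioavailability came from oral versus intravenous AUC after dose correction to 30 mg/kg.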
# Rattus norvegicus [4] = experiment: Oral bioavailability in Sprague-Dawley rat assessed as Tizoxanide-glucuronide level at 28 mg/kg; type: ADME, organism-based; settings: in vivo; outline: as §1
# Rattus norvegicus [5] = experiment: Elimination half life in Sprague-Dawley rat assessed as Tizoxanide level at 6.3 mg/kg, iv administered as single dose; type: ADME, organism-based; settings: in vivo
# Rattus norvegicus [6] = experiment: Neurotoxicity in Sprague-Dawley rat assessed as decreased abdominal tone at 1000 mg/kg administered via oral gavage as single dose after 4 to 24 hrs; type: toxicity, organism-based; settings: in vivo
# Outline: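 Three groups of 10 rats (5M/5F) received a single dose by oral gavage of 100, 300 or 1000 mg/kg, and an untreated group served as control. Clinical signs of CNS effects were recorded at 4 and 24 h after treatment.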
# Canis familiaris [7] = experiment: Toxicity in Beagle dog at 5 to 75 mg/kg, po administered as gelatin capsule qd for 28 consecutive days; type: organism-based, Canis lupus familiaris; settings: in vivo
# Rattus norvegicus [8] = experiment: AUC (0 to t) in Sprague-Dawley rat assessed as tizoxanide-glucuronide level in plasma at 30 mg/kg, po administered as single dose; type: ADME, organism-based; settings: in vivo
# Outline: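 Plasma tizoxanide and tizoxanide glucuronide were measured and PK parameters derived. AUCs were dose-corrected to 30 mg/kg for bioavailability.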
# Plasma [9] = experiment: Prodrug activation in Sprague-Dawley rat assessed as tizoxanide formation in plasma at 6.3 mg/kg, iv administered as single dose measured after 5 mins; type: organism-based; settings: in vivo; outline: as §1
# Rattus norvegicus [10] = experiment: Tmax in Sprague-Dawley rat assessed as Tizoxanide in plasma at 6.3 mg/kg, iv administered as single dose; type: ADME, organism-based; settings: in vivo; outline: as §1
# Rattus norvegicus [11] = experiment: Toxicity in Sprague-Dawley rat assessed as decrease in prothrombine time at 10 to 75 mg/kg administered as oral gavage qd for 28 consecutive days followed by 2 weeks recovery period measured on day 43; type: organism-based; settings: in vivo, 336 h
# Outline: (§2)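 Sub-acute study in Sprague-Dawley rats dosed orally with a suspension at 10, 30 and 75 mg/kg once daily for 28 consecutive days. Four groups of up to 30 rats each (15M/15F).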
# Rattus norvegicus [12] = experiment: Toxicity in Sprague-Dawley rat assessed as decrease in serum alanine transferase level at 75 mg/kg administered as oral gavage qd for 28 consecutive days followed by 2 weeks recovery period measured on day 43; type: organism-based; settings: in vivo, 336 h; outline: as §2
# Rattus norvegicus [13] = experiment: Toxicity in Sprague-Dawley rat assessed as decrease in serum total protein level at 75 mg/kg administered as oral gavage qd for 28 consecutive days followed by 2 weeks recovery period measured on day 43; type: organism-based; settings: in vivo, 336 h; outline: as §2
# Rattus norvegicus [14] = experiment: Toxicity in Sprague-Dawley rat assessed as increase in serum chloride level at 30 mg/kg administered as oral gavage qd for 28 consecutive days followed by 2 weeks recovery period measured on day 43; type: organism-based; settings: in vivo, 336 h; outline: as §2
# Rattus norvegicus [15] = experiment: Toxicity in Sprague-Dawley rat assessed as decrease in urine specific gravity at 30 to 75 mg/kg administered as oral gavage qd for 28 consecutive days followed by 2 weeks recovery period measured on day 43; type: organism-based; settings: in vivo, 336 h; outline: as §2
# Rattus norvegicus [16] = experiment: Toxicity in Sprague-Dawley rat assessed as eosinophilic cytoplasmic bodies in epithelial cells of stomach at 10 to 75 mg/kg administered as oral gavage qd for 28 consecutive days measured on day 29 by microscopic method; type: organism-based; settings: in vivo
# Outline: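 Sub-acute study in Sprague-Dawley rats: 10, 30 or 75 mg/kg given orally once a day for 28 consecutive days as a yellow suspension. There were 4 groups of up to 30 rats each (15M/15F), including a control. Body weight, clinical observations and terminal findings were assessed.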
# Rattus norvegicus [17] = experiment: Toxicity in Sprague-Dawley rat assessed as mucosal hyperplasia in duodenum at 75 mg/kg administered as oral gavage qd for 28 consecutive days measured on day 29 by microscopic method; type: organism-based; settings: in vivo
# Outline: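 Sub-acute oral toxicity study in Sprague-Dawley rats. The drug was given once daily for 28 consecutive days at 10, 30 or 75 mg/kg, formulated as a suspension. There were 4 groups of up to 30 rats each (15 male, 15 female). The study evaluated systemic exposure to the drug.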
# Rattus norvegicus [18] = experiment: Toxicity in Sprague-Dawley rat assessed as eosinophilic cytoplasmic bodies in epithelial cells of duodenum at 75 mg/kg administered as oral gavage qd for 28 consecutive days measured on day 29 by microscopic method; type: organism-based; settings: in vivo; outline: as §2
# Plasma [19] = experiment: Drug metabolism in Sprague-Dawley rat assessed as tizoxanide-glucuronide level in plasma administered via oral gavage qd for 28 consecutive days; type: ADME
# Outline: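 In a sub-acute study, Sprague-Dawley rats were dosed once daily for 28 consecutive days at 10, 30 or 75 mg/kg, given as a yellow suspension. There were four groups of up to 30 rats each (15M/15F) to assess systemic exposure.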
# Rattus norvegicus [20] = experiment: Toxicity in Sprague-Dawley rat assessed as mixed cell inflammation in stomach at 75 mg/kg administered as oral gavage qd for 28 consecutive days followed by 2 weeks recovery period by microscopic method; type: organism-based; settings: in vivo, 336 h; outline: as §2
# Rattus norvegicus [21] = experiment: Toxicity in Sprague-Dawley rat assessed as hemorrhage in stomach at 75 mg/kg administered as oral gavage qd for 28 consecutive days followed by 2 weeks recovery period by microscopic method; type: organism-based; settings: in vivo, 336 h; outline: as §2
# Canis familiaris [22] = experiment: Toxicity in Beagle dog assessed as early death at 5 to 25 mg/kg, po administered as gelatin capsule once daily for 28 days followed by 2 weeks recovery period measured on day 43; type: organism-based, Canis lupus familiaris; settings: in vivo
# Outline: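 Sub-acute study in Beagle dogs: 5, 15 or 25 mg/kg/day given orally in a single gelatin capsule once a day for 28 consecutive days to assess systemic exposure and toxicity, with NOAEL determination.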
# Canis familiaris [23] = experiment: Toxicity in Beagle dog assessed as emesis at 25 mg/kg, po administered as gelatin capsule once daily for 28 days measured on day 29; type: organism-based, Canis lupus familiaris; settings: in vivo, 672 h
# Outline: (§3)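 Sub-acute study in Beagle dogs dosed orally by gelatin capsule at 5, 15 and 25 mg/kg once a day for 28 consecutive days.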
# Canis familiaris [24] = experiment: Toxicity in Beagle dog up to 25 mg/kg, po administered as gelatin capsule once daily for 28 days by ophthalmoscopic method; type: organism-based, Canis lupus familiaris; settings: in vivo, 672 h; outline: as §3
# Canis familiaris [25] = experiment: Cardiotoxicity in Beagle dog up to 25 mg/kg, po administered as gelatin capsule once daily for 28 days measured 1 hr post last dose on one of last 3 days of dosing; type: toxicity, organism-based, Canis lupus familiaris; settings: in vivo
# Outline: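 Beagle dogs received the drug orally in a single gelatin capsule at 5, 15 or 25 mg/kg once daily for 28 consecutive days in a sub-acute toxicity study assessing systemic exposure.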
# Canis familiaris [26] = experiment: Toxicity in Beagle dog assessed as effect on hematology up to 25 mg/kg, po administered as gelatin capsule once daily for 28 days measured on day 29; type: organism-based, Canis lupus familiaris; settings: in vivo, 672 h; outline: as §3
# Canis familiaris [27] = experiment: Toxicity in Beagle dog assessed as decrease in cholesterol level at 25 mg/kg, po administered as gelatin capsule once daily for 28 days followed by two weeks of recovery period; type: organism-based, Canis lupus familiaris; settings: in vivo, 672 h; outline: as §3
smiles,measurement,setting,value
CC(C)(C)[C@H](N)C(=O)Oc1ccccc1C(=O)Nc1ncc([N+](=O)[O-])s1.Cl,beta t1/2,Rattus norvegicus [1],22.8 min
same,Drug metabolism,Plasma [2],Metabolite_Detected
same,Tmax,Rattus norvegicus [3],5 to 15 min
same,F,Rattus norvegicus [4],13%
same,beta t1/2,Rattus norvegicus [5],22.8 min
same,Activity,Rattus norvegicus [6],Toxic
same,Activity,Canis familiaris [7],Non-Toxic
same,AUCt,Rattus norvegicus [8],23600 ng·h/mL
same,Drug metabolism,Plasma [9],Metabolite_Detected
same,Tmax,Rattus norvegicus [10],5 min
same,Activity,Rattus norvegicus [11],Toxic
same,Activity,Rattus norvegicus [12],Toxic
same,Activity,Rattus norvegicus [13],Toxic
same,Activity,Rattus norvegicus [14],Toxic
same,Activity,Rattus norvegicus [15],Toxic
same,Activity,Rattus norvegicus [16],Toxic
same,Activity,Rattus norvegicus [17],Toxic
same,Activity,Rattus norvegicus [18],Toxic
same,Drug metabolism,Plasma [19],Dose-dependent effect
same,Activity,Rattus norvegicus [20],Non-Toxic
same,Activity,Rattus norvegicus [21],Non-Toxic
same,Activity,Canis familiaris [22],Non-Toxic
same,Activity,Canis familiaris [23],Toxic
same,Activity,Canis familiaris [24],Non-Toxic
same,Activity,Canis familiaris [25],Non-Toxic
same,Activity,Canis familiaris [26],Non-Toxic
same,Activity,Canis familiaris [27],Non-Toxic
